Reference: PMC3338887 (Journal of Natural Products, 2012)
Entries after “also recorded” stand apart in the source; their conditions may differ.

Assays:
C. albicans DAY185 = assay: C. albicans growth inhibition / cell viability; assay type: cell-based, Candida albicans; settings: for MIC: Candida albicans, DAY185, 48 h, read-out: MIC of growth inhibition
[1] = system: C. albicans DAY185 hyphae formation; assay: Hyphae formation assay; assay type: cell-based, Candida albicans; settings: for network of hyphal growth versus vehicle control: 50 μM, 6 h incubation, Figure 3; for germ tube and hyphae formation by 6 h: 6 h post inoculation; for germ tube and hyphae formation by 6 h / hyphae at 24 h: versus vehicle-treated cells; for hyphae at 24 h: 24 h post inoculation; for C. albicans hyphae formation / hyphal morphogenesis: phase contrast microscopy
How it was run: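 DAY185 grown overnight in BHI at 37 °C, pelleted, washed and resuspended in PBS pH 7.4. Seeded at 1×10^6 cells/well for 1 h at 37 °C, then washed twice with PBS to remove non-adherent cells. RPMI 1640 with 2% glucose plus test compound (50 μM), farnesol (50 μM) or DMSO vehicle (1% by vol.) added. Incubated at 37 °C; phase-contrast microscopy (×200) at 2.5, 6 and 24 h.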

[2] = system: C. albicans DAY185 biofilm formation; assay: Biofilm time of addition assay; assay type: cell-based, Candida albicans; settings: conclusion from the time-of-addition study
MIA PaCa-2 cells = assay: Mammalian cell cytotoxicity assay; assay type: cell-based, human; settings: MIA PaCa-2 cell line, 24 h, MTT
[3] = Stability in organic solvents; assay type: physicochemical; settings: MeOH and varying H2O-MeOH mixtures, CHCl3, CH2Cl2, EtOAc
[4] = several organic solvents; cited from earlier work

Question: Which MIC (C. albicans DAY185) does the source give for `CC1(C)C=Cc2c(ccc3c2[N+]([O-])=C2C(C)(C)[C@@H]4C[C@]56CCCN5C(=O)[C@]4(NC6=O)[C@H]4N5C(=O)[C@@]67CCCN6C(=O)[C@@]56[C@@H]([C@]234)[C@]2(O)C(=[N+]([O-])c3c2ccc2c3C=CC(C)(C)O2)C(C)(C)[C@@H]6C7)O1` [Compound 14, waikialoid B] here?
Answer: > 200 µM

Question: For `CC1(C)C=Cc2c(ccc3c4c([nH]c23)C(C)(C)[C@@H]2C[C@]35CCCN3C(=O)[C@@]2(C4)NC5=O)O1` [Compound 6, stephacidin A], which MIC (C. albicans DAY185) is on record?
Answer: > 200 µM

Question: Which MIC (C. albicans DAY185) does the source give for `CC(C)=CCC/C(C)=C/CC/C(C)=C/CO` [farnesol, reference compound] here?
Answer: > 200 µM

Question: And the “effect on C. albicans cell survival” value (C. albicans DAY185; positive control)?
Answer: did not impede cell survival

Question: And the “network of hyphal growth versus vehicle control” value [1]?
Answer: significantly reduced or absent from nearly all cells

Question: What does the source list for `C/C=C/C=C/C=C/[C@H]1C[C@@H](O)CC(=O)[C@@H]1C` [Compound 15, waikialide A]?
Answer: MIC (C. albicans DAY185): > 200 µM; network of hyphal growth versus vehicle control [1]: significantly reduced or absent from nearly all cells; germ tube and hyphae formation by 6 h [1]: did not form germ tubes or hyphae by 6 h; hyphae at 24 h [1]: severely truncated hyphae; C. albicans hyphae formation / hyphal morphogenesis [1]: inhibited C. albicans hyphae formation in a dose dependent manner

Question: With `CC1(C)C=Cc2c(ccc3c2[N+]([O-])=C2C3=C[C@@]34NC(=O)[C@]5(CCCN5C3=O)C[C@H]4C2(C)C)O1` [Compound 7, CJ-17665] as the molecule, how does the MIC (C. albicans DAY185) read?
Answer: > 200 µM

Question: Which MIC (C. albicans DAY185) does the source give for `CC1(C)C=Cc2c(ccc3c4c([nH]c23)C(C)(C)[C@@H]2C[C@]35CCCN3C(=O)[C@]2(NC5=O)[C@H]4O)O1` [Compound 5, notoamide R] here?
Answer: > 200 µM

Question: With `CC1(C)C=Cc2c(ccc3c2NC(=O)[C@@]32C[C@@]34NC(=O)[C@]5(CCCN5C3=O)C[C@H]4C2(C)C)O1` [Compound 2, notoamide B] as the molecule, how does the MIC (C. albicans DAY185) read?
Answer: > 200 µM

Question: With `CC1(C)C=Cc2c(ccc3c2[N+]([O-])=C2C(C)(C)[C@@H]4C[C@]56CCCN5C(=O)[C@]4(NC6=O)[C@H]4N5C(=O)[C@@]67CCCN6C(=O)[C@@]56[C@H](c5c([nH]c8c9c(ccc58)OC(C)(C)C=C9)C(C)(C)[C@@H]6C7)[C@]234)O1` [Compound 1, waikialoid A] as the molecule, how does the MIC (C. albicans DAY185) read?
Answer: > 200 µM

Question: What about the “network of hyphal growth versus vehicle control” value [1] of the same molecule?
Answer: significantly reduced or absent from nearly all cells

Question: What about the “germ tube and hyphae formation by 6 h” value [1] of the same molecule?
Answer: did not form germ tubes or hyphae by 6 h

Question: What about the “hyphae at 24 h” value [1] of the same molecule?
Answer: severely truncated hyphae

Question: And the “C. albicans hyphae formation / hyphal morphogenesis” value [1]?
Answer: inhibited C. albicans hyphal morphogenesis; also recorded: inhibited C. albicans hyphae formation in a dose dependent manner

Question: What about the “effect on preformed biofilms” value [2] of the same molecule?
Answer: ineffective at disrupting preformed biofilms; also recorded: likely not effective at inhibiting or disrupting preformed biofilms

Question: What about the “not toxic to mammalian (human) cells at concentrations up to” value (MIA PaCa-2 cells) of the same molecule?
Answer: > 200 µM

Question: What about the stability in solvents [3] of the same molecule?
Answer: very stable for days

Question: With `CC1(C)C=Cc2c(ccc3c2[N+]([O-])=C2C(C)(C)[C@@H]4CC56CCCN5C(=O)[C@]4(NC6=O)[C@H]4N5C(=O)[C@@]67CCCN6C(=O)[C@@]56[C@H](c5c(n(O)c8c9c(ccc58)OC(C)(C)C=C9)C(C)(C)[C@@H]6C7)[C@]234)O1` [Compound 17, stephacidin B] as the molecule, how does the “stability in organic solvents” value [4] read?
Answer: degrade in several organic solvents

Question: For `C/C=C/C=C/C=C/[C@H]1C[C@@H](O)C[C@@H](O)[C@@H]1C` [Compound 16, waikialide B], which MIC (C. albicans DAY185) is on record?
Answer: > 200 µM

Question: For `CC1(C)C=Cc2c(ccc3c2NC(=O)[C@@]32[C@H](O)[C@@]34NC(=O)[C@]5(CCCN5C3=O)C[C@H]4C2(C)C)O1` [Compound 3, sclerotiamide], which MIC (C. albicans DAY185) is on record?
Answer: > 200 µM
